Converted amounts (≈) assume the structure as drawn.
Tested on: Mycobacterium tuberculosis
Assay: Antimicrobial activity against Mycobacterium tuberculosis H37Rv ATCC 27294 by microplate alamar blue assay
Type: functional, organism-based
How it was run: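 M. tuberculosis H37Rv (ATCC 27294) grown in BACTEC 12B medium and tested by microplate Alamar Blue assay. Compounds were dissolved in DMSO, diluted with distilled water, and tested as ten 2-fold dilutions. Read-out was fluorescence. IC90 is the concentration giving 90% fluorescence reduction versus controls; IC50 is defined the same way at 50%.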

Structure (SMILES) | IC50 [µg/mL] | IC90 [µg/mL]
CCOC(=O)Cn1nc(-c2ccc(C)cc2)ccc1=O | > 100 | > 100
C=CCn1nc(-c2ccc(Br)cc2)ccc1=O | 37.8 (≈ 130 µM) | 46.8 (≈ 161 µM)
C=CCn1nc(-c2ccc(Cl)cc2)ccc1=O | 36.6 (≈ 148 µM) | 61.6 (≈ 250 µM)
C=CCn1nc(-c2ccc(C)cc2)ccc1=O | 60.7 (≈ 268 µM) | 76.5 (≈ 338 µM)
C#CCn1nc(-c2ccc(C)cc2)ccc1=O | 63.7 (≈ 284 µM) | 89.2 (≈ 398 µM)
C#CCn1nc(-c2ccc(Cl)cc2)ccc1=O | 34.7 (≈ 142 µM) | > 100
C#CCn1nc(-c2ccc(Br)cc2)ccc1=O | 97.8 (≈ 338 µM) | > 100
COC(=O)Cn1nc(-c2ccc(Cl)cc2)ccc1=O | 94.2 (≈ 338 µM) | > 100
COC(=O)Cn1nc(-c2ccc(Br)cc2)ccc1=O | 73.2 (≈ 227 µM) | > 100
COC(=O)Cn1nc(-c2ccc(C)cc2)ccc1=O | > 100 | > 100
CCOC(=O)Cn1nc(-c2ccc(Cl)cc2)ccc1=O | > 100 | > 100
CCOC(=O)Cn1nc(-c2ccc(Br)cc2)ccc1=O | > 100 | > 100
NC(=O)Cn1nc(-c2ccc(Cl)cc2)ccc1=O | > 100 | > 100
NC(=O)Cn1nc(-c2ccc(Br)cc2)ccc1=O | > 100 | > 100
Cc1ccc(-c2ccc(=O)n(CC(N)=O)n2)cc1 | > 100 | > 100
CCOC(=O)C(C)n1nc(-c2ccc(Cl)cc2)ccc1=O (stereo unspecified) | 28.6 (≈ 93.2 µM) | 46 (≈ 150 µM)
CCOC(=O)C(C)n1nc(-c2ccc(Br)cc2)ccc1=O (stereo unspecified) | 26.8 (≈ 76.5 µM) | 47.5 (≈ 135 µM)
CCOC(=O)C(C)n1nc(-c2ccc(C)cc2)ccc1=O (stereo unspecified) | 64.9 (≈ 227 µM) | 84 (≈ 293 µM)
